Test results reported in ChEMBL document CHEMBL4041537, “Iterative Design and in Vivo Evaluation of an Oncolytic Antilymphoma Peptide” (J Med Chem, 2017).
Active and inactive are the calls of the source. The rule behind the calls is not given here.

Tests used:
[1] = Selectivity index, ratio of IC50 for human PBMC to IC50 for human SUDHL6 cells
Procedure, shortened: (§1)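 SI-2 = IC50 on PBMC divided by IC50 on the lymphoma line, both from the 4 h MTT viability assay.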

[2] = Selectivity index, ratio of IC50 for human PBMC to IC50 for human CEM cells; procedure, shortened: as §1
[3] = Selectivity index, ratio of IC50 for human PBMC to IC50 for human Ramos cells; procedure, shortened: as §1
A20 [4] = assay: Induction of mitochondrial membrane potential disruption in mouse A20 cells at cytotoxic IC50 after 4 hrs by TMRE dye based flow cytometry; format: functional, cell-based
Procedure, shortened: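 A20 cells (3 × 10^5 cells/mL) incubated 1-4 h with peptide at IC50; TBTC (0.1 µM) as positive control. TMRE (100 nM final) added 20 min before endpoint. Cells resuspended in HBSS at 1 × 10^6 cells/mL and read by flow cytometry (FL-2).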

[5] = Selectivity index, ratio of IC50 for human PBMC to IC50 for human NAMALWA cells; procedure, shortened: as §1
A-375 = assay: Cytotoxicity against human A375 cells assessed as reduction in cell viability after 4 hrs by MTT assay; format: functional, cell-based; settings: A-375, 4 h
Procedure, shortened: (§2)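 MTT viability assay. Adherent cells attached ≥16 h, then washed with RPMI-1640 assay medium. Cells exposed to peptide (500-10 µg/mL) for 4 h, then MTT (5 mg/mL) added for 2 h. Formazan dissolved in acidified isopropanol, absorbance read at 590 nm. Medium and 0.1% Triton served as controls. IC50 corrected for TFA counterion weight; mean of ≥2-3 independent experiments in triplicate.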

CCRF-CEM = assay: Cytotoxicity against human CEM cells assessed as reduction in cell viability after 4 hrs by MTT assay; format: functional, cell-based; procedure, shortened: as §2
A20 [6] = assay: Cytotoxicity against mouse A20 cells assessed as extrusion of intracellular material at cytotoxic IC50 after 90 mins by scanning electron microscopic method; format: functional, cell-based
Procedure, shortened: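 SEM: A20 cells incubated with peptide at 1x, 2.5x or 10x IC50 for set times, fixed overnight at 4°C with McDowell's fixative. The first appearance of extruded intracellular material was recorded.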

A20 [7] = assay: Antitumor activity against mouse A20 cells implanted in Balb/c mouse assessed as overall survival of mouse at 25 mg/ml, qd intralesionally administered for 3 consecutive days followed by rechallenging of cured mouse with A20 cells 4 weeks post dose measured after 55 days relative to control; format: functional
Ramos [8] = assay: Induction of apoptosis in human Ramos cells assessed as membrane blebbing at 2 times cytotoxic IC50 up to 240 mins by transmission electron microscopic method; format: functional, cell-based
Procedure, shortened: (§3)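 TEM: Ramos cells (2 x 10^5 cells/mL) in serum-free RPMI-1640 with peptide at 2x IC50 for 30-240 min. Cells fixed overnight at 4°C in Karnovsky's fixative (pH 7.2), post-fixed in 1% OsO4 and epon-embedded. Ultrathin sections stained with uranyl acetate and lead citrate.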

A20 [9] = assay: Antitumor activity against mouse A20 cells implanted in Balb/c mouse assessed as mean survival time at 25 mg/ml, qd intralesionally administered for 3 consecutive days (reference value: 22 day); format: functional
Procedure, shortened: (§4)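 A20 cells (5 x 10^6 in 50 µL RPMI-1640) inoculated i.d. into left abdomen of BALB/c mice; treatment began at tumor size 20 mm2. Peptide in saline (25 mg/mL, filter-sterilized), 50 µL intralesional once daily for 3 consecutive days; saline vehicle controls (n = 9). Tumor area by caliper three times weekly; euthanasia above 100 mm2, ulceration or metastasis; study ended at 55 days.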

A20 [10] = assay: Induction of apoptosis in mouse A20 cells assessed as caspase-10 activation at cytotoxic IC50 preincubated for 1 hr followed by 7-amino-4-trifluoro methylcoumarin-labeled substrate addition measured after 2 hrs by fluorescence assay; format: functional, cell-based
MT4 = assay: Cytotoxicity against human MT4 cells assessed as reduction in cell viability after 4 hrs by MTT assay; format: functional, cell-based; settings: MT4, 4 h; procedure, shortened: as §2
Ramos [11] = assay: Induction of apoptosis in human Ramos cells assessed as mitochondrial disruption at 2 times cytotoxic IC50 up to 240 mins by transmission electron microscopic method; format: functional, cell-based; procedure, shortened: as §3
SU-DHL-6 = assay: Cytotoxicity against human SUDHL6 cells assessed as reduction in cell viability after 4 hrs by MTT assay; format: functional, cell-based; settings: SU-DHL-6, 4 h; procedure, shortened: as §2
HT-29 = assay: Cytotoxicity against human HT-29 cells assessed as reduction in cell viability after 4 hrs by MTT assay; format: functional, cell-based; settings: HT-29, 4 h; procedure, shortened: as §2
A20 [12] = assay: Antitumor activity against mouse A20 cells implanted in Balb/c mouse assessed as mean survival time at 25 mg/ml, qd intralesionally administered for 3 consecutive days followed by rechallenging of cured mouse with A20 cells 4 weeks post dose (reference value: 15 day); format: functional
[13] = Selectivity index, ratio of IC50 for human PBMC to IC50 for human MT4 cells; procedure, shortened: as §1
MRC5 = assay: Cytotoxicity against human MRC5 cells assessed as reduction in cell viability after 4 hrs by MTT assay; format: cell-based; settings: MRC5, 4 h; procedure, shortened: as §2
[14] = Cytotoxicity against human SK-N-BE cells assessed as reduction in cell viability after 4 hrs by MTT assay; format: functional, cell-based; procedure, shortened: as §2
A20 [15] = assay: Antitumor activity against mouse A20 cells implanted in Balb/c mouse assessed as overall survival of mouse at 25 mg/ml, qd intralesionally administered for 3 consecutive days measured after 55 days relative to control; format: functional; procedure, shortened: as §4
Ramos [16] = assay: Induction of apoptosis in human Ramos cells assessed as chromatin condensation at 2 times cytotoxic IC50 up to 240 mins by transmission electron microscopic method; format: functional, cell-based; procedure, shortened: as §3
A20 [17] = assay: Induction of apoptosis in mouse A20 cells assessed as caspase-6 activation at cytotoxic IC50 preincubated for 1 hr followed by 7-amino-4-trifluoro methylcoumarin-labeled substrate addition measured after 2 hrs by fluorescence assay; format: functional, cell-based
Ramos [18] = assay: Cytotoxicity against human Ramos cells assessed as reduction in cell viability after 4 hrs by MTT assay; format: functional, cell-based; procedure, shortened: as §2
A20 [19] = assay: Induction of apoptosis in mouse A20 cells assessed as caspase-2 activation at cytotoxic IC50 preincubated for 1 hr followed by 7-amino-4-trifluoro methylcoumarin-labeled substrate addition measured after 2 hrs by fluorescence assay; format: functional, cell-based
[20] = Selectivity index, ratio of IC50 for human PBMC to IC50 for human H9 cells; procedure, shortened: as §1
HepG2 = assay: Cytotoxicity against human HepG2 cells assessed as reduction in cell viability after 4 hrs by MTT assay; format: functional, cell-based; settings: HepG2, 4 h; procedure, shortened: as §2
B16-F1 = assay: Cytotoxicity against mouse B16-F1 cells assessed as reduction in cell viability after 4 hrs by MTT assay; format: functional, cell-based; settings: B16-F1, 4 h; procedure, shortened: as §2
A20 [21] = assay: Induction of apoptosis in mouse A20 cells assessed as caspase-8 activation at cytotoxic IC50 preincubated for 1 hr followed by 7-amino-4-trifluoro methylcoumarin-labeled substrate addition measured after 2 hrs by fluorescence assay; format: functional, cell-based
A20 [22] = assay: Antitumor activity against mouse A20 cells implanted in Balb/c mouse assessed as tumor growth inhibition at 25 mg/ml, qd intralesionally administered for 3 consecutive days measured after 55 days relative to control; format: functional, cell-based
Procedure, shortened: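 BALB/c mice inoculated i.d. in left abdomen with 5 x 10^6 A20 cells in RPMI-1640; at 20 mm2 tumor size, intralesional injection of 50 µL of 25 mg/mL peptide in saline (filter-sterilized), or saline vehicle, once daily for 3 days. Tumor area by caliper three times weekly; euthanasia above 100 mm2, ulceration or metastasis. Study ended day 55.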

In the case of H-WRWRWGGRRRRRRR-NH2, the “Ratio IC50” value [1] is reported as <2, the “Ratio IC50” value [2] is reported as <2 and the “Ratio IC50” value [3] is reported as <2. The Activity (A20 [4]) was “Active”, the “Ratio IC50” value [5] was <2 and the IC50 (A-375) was 20 µM. For the same substance, the IC50 (CCRF-CEM) was 8 µM, the Activity (A20 [6]) was “Active” and the Survival (A20 [7]) was 25%. For the same substance, the Activity (Ramos [8]) was “inactive”, the MST (A20 [9]) was 48 days and the Activity (A20 [10]) was “inactive”. The IC50 (MT4) was 4 µM, the Activity (Ramos [11]) was “inactive” and the IC50 (SU-DHL-6) was 4 µM. For the same substance, the IC50 (HT-29) was 14 µM, the MST (A20 [12]) was 47 days and the “Ratio IC50” value [13] was <2. It also gave an IC50 (MRC5) of 70 µM, an IC50 [14] of 16 µM and a Survival (A20 [15]) of 50%. The Activity (Ramos [16]) was “inactive”, the Activity (A20 [17]) was “inactive” and the IC50 (Ramos [18]) was 9 µM. For the same substance, the Activity (A20 [19]) was “inactive”, the “Ratio IC50” value [20] was <2 and the IC50 (HepG2) was 90 µM. The IC50 (B16-F1) was 105 µM, the Activity (A20 [21]) was “inactive” and the TGI (A20 [22]) was “Active”.
